Assay outcomes: PubChem BioAssay, Johns Hopkins Ion Channel Center
The list is not random: actives were taken first. Their share in the collection is about 3.7%.
KCNQ1 block: human KCNQ1 channel inhibition; P51787; CHO-K1 KCNQ1, FluxOR thallium flux fluorescence; hits give high values; B-score at 10 µM; 1.3% of 310,000 active; AID 2642;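 active = compounds whose thallium flux B-score, printed positive for inhibition, exceeds three library SD while starting fluorescence stays within three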;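 note: channel opened by potassium depolarization with thallium stimulus after 20 min compound exposure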
KCNK3 inh: human KCNK3 channel inhibition, primary screen; O14649; CHO-KCNK3 thallium flux, FluxOR fluorescence; hits give low values; B-score at 10 µM; 0.84% of 340,000 active;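 active = B-score under library mean minus 4 SD, starting fluorescence ratio at most library mean plus 5 SD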;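 note: more negative B-score means stronger inhibition of thallium flux through KCNK3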
Target sequence (O14649 whole entry, looked up): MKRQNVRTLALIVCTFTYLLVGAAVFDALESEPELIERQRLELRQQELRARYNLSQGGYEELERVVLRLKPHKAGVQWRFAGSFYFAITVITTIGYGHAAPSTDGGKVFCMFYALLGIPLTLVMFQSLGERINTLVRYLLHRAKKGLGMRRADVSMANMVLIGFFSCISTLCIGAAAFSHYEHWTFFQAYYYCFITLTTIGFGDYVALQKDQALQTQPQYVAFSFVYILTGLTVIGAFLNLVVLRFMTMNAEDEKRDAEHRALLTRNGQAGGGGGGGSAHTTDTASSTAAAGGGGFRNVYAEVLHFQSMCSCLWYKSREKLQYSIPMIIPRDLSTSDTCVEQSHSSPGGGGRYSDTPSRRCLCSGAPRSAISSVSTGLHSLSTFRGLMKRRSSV
KCNQ1 act: potentiators or activators of human KCNQ1 potassium channel | CHO-K1 KCNQ1, thallium flux FluxOR fluorescence; hits give high values | P51787 | 0.35% of 310,000 active | B-score at 10 µM;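 active = fluorescence ratio B-score, a plate-corrected score, at least three library SD, with initial intensity B-score within 5 SD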
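Assay system: CHO-K1 cells stably expressing KCNQ1. Medium: assay buffer for compound exposure, DMSO matched across wells. Timing: 37 °C overnight plating, 90-min dark dye load, 20-min compound pretreatment. Signal: kinetic FluxOR fluorescence, 10 s baseline plus 110 s post-stimulus.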
hERG protect: shields human hERG channel from block by proarrhythmic agents; CHO-hERG, FluxOR thallium flux, dofetilide IC70 present; activation (rescue from dofetilide block), less the hit threshold, % at 10 µM; 0.51% of 310,000 active;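 active = activation above the mean of controls blocked by dofetilide plus 5 SD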;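 note: thallium influx through hERG after potassium depolarization seen as dye fluorescence rise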
Kir21 block: blocks the mouse Kir2.1 inward-rectifier potassium channel; AID 1672; 0.85% of 310,000 active; P35561; HEK293-Kir2.1, FluxOR thallium flux fluorescence; hits give low values; B-score at 10 µM;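 active = fluorescence ratio B-score at or below minus 3 SD of library scores, with starting-brightness B-score within 2 SD, cut at about -4.2 in these data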;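 note: channel flux triggered by added potassium and thallium sulfate stimulus; B-score of peak minus minimum fluorescence over baseline after thallium stimulus; more negative B-score means stronger Kir2.1 block with less thallium influx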
KCNK9 block: blocks the human KCNK9 two-pore domain potassium channel | Q9NPC2 | HEK293 KCNK9, FluxOR thallium flux fluorescence; hits give low values | B-score at 10 µM | 1.2% of 310,000 active | AID 488922;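 active = ratio B-score over 3 SD below the library mean, with starting fluorescence within 5 SD of its mean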;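 note: negative B-score means less thallium flux so channel inhibition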
The depositor's hits bear a star; i = inactive; . = no result shown.

SMILES | KCNQ1 block | KCNK3 inh | KCNQ1 act | hERG protect | Kir21 block | KCNK9 block
COc1ccc(C(C(=O)NC2CCCCC2)N(Cc2cccs2)C(=O)Cc2c[nH]c3ccccc23)cc1 (centres undefined) | i | i | i | -9 | 1.4 | -7.3*
CCOC(=O)N1C2=NC(C(=O)OC)=C(C(=O)OC)[C@@H]3N(Cc4ccccc4)c4ccccc4[C@]23C[C@H]1C(=O)OC | i | . | i | 0 | -0.88 | -7.7*
CCN(C(=S)NC(=O)c1ccccc1Br)C1CCCCC1 | i | i | 36* | 57* | -2.2 | i
COc1ccc(CCNCC(=O)Nc2ccc(C(=O)N3CCCCC3)cc2)cc1 | i | i | i | -7 | 0.15 | i
COc1cccc(CN(C(=O)Cc2c[nH]c3ccccc23)C(C(=O)NC2CCCCC2)c2cccs2)c1 (centres undefined) | 7* | i | i | -14 | -1.6 | i
Cc1ccc(C(=O)C2C(c3ccc(-c4ccccc4[N+](=O)[O-])o3)NC(=O)NC2(O)C(F)(F)F)cc1 (centres undefined) | i | i | i | -10 | 0.01 | -10*
C/C(=N\Nc1ccc(F)cc1F)c1ccccc1O | i | i | i | -10 | 0.02 | i
O=C(CN1CCCc2ccccc21)N/N=C/c1c(O)ccc2ccccc12 | 7* | i | i | -5 | 0.08 | i
COc1ccc(Nc2nc(N)nc(CN3CCC(Cc4ccccc4)CC3)n2)cc1 | i | i | i | -27 | -4.4* | i
Cc1ccccc1OCc1nc2ccccc2c(=O)n1/N=C/c1c[nH]c2ccccc12 | i | i | i | -4 | 0.16 | i
O=C(NCc1cccnc1)Nc1cccc(F)c1 | i | i | i | -8 | 0.84 | -7.8*
Cc1nc2cc(C(=O)N3CCN(C)CC3)ccc2n1C | i | i | i | -7 | 2.4 | i
CCCC(=O)N(CCN(Cc1ccccc1)C(=O)CCC)Cc1ccccc1 | i | i | i | -12 | -2.1 | i
CC(C)c1ccc(/C=N/NC(=O)c2nnn(-c3nonc3N)c2CSC2=NCCS2)cc1 | i | i | i | -9 | -0.13 | i
O=C(CCNc1ccc(Cc2ccncc2)cc1)c1cccc([N+](=O)[O-])c1 | i | i | i | -12 | -2.3 | i
O=C(CSc1nc2[nH]ncc2c(=O)[nH]1)Nc1ccc(OC(F)(F)F)cc1 | i | i | i | -8 | -0.57 | i
CCN(Cc1ccccc1)CC(O)COC(c1ccc(OC)cc1)c1ccc(OC)cc1 (centres undefined) | i | i | i | -11 | -8.8* | i
CC(=O)OCCn1c(C)[n+](CCOC(C)=O)c2cc(Cl)c(Cl)cc21 | i | i | i | -14 | 1.3 | i
Cc1c(C)n(Cc2ccccc2)c2ccc(C(=O)OCCCN(C)C)cc12 | i | i | i | -14 | -12* | i
CCOC(=O)c1cc2c(=O)n3ccccc3nc2n(Cc2ccco2)c1=NC(=O)c1cccc(OC)c1 | 7* | i | i | -21 | -0.78 | i
CN(C)CCCN1c2ccccc2Sc2ccc(Cl)cc21 | i | i | i | -9 | -7.9* | i
Cc1ccc(C(C)C)c(OCC(=O)Nc2ccccc2N2CCN(C)CC2)c1 | i | i | i | -10 | -5.1* | i
Cc1ccc(S(=O)(=O)N(C)c2ccc(OC(=O)c3cccs3)cc2)cc1 | . | -9.5* | . | . | . | .
COc1ccccc1C1CN(c2ccc(F)cc2F)N=C1c1cccs1 (centres undefined) | i | i | i | -4 | -0.27 | -7.4*
COc1ccc(/C=N/NC(=O)Nc2cccc3nsnc23)cc1OC | i | i | i | -13 | -1.3 | -6.6*
SMILES | KCNQ1 block | KCNK3 inh | KCNQ1 act | hERG protect | Kir21 block | KCNK9 block
O=c1ccn([C@@H]2O[C@H](CNS(=O)(=O)c3csc(-c4ccno4)c3)[C@@H](O)[C@H]2O)c(=O)[nH]1 | . | i | . | . | . | .
Oc1ccc2ccccc2c1C=Nc1ccccc1-c1nc2ccccc2[nH]1 | 9* | i | i | -9 | 0.78 | i
O=C(CSc1ccncc1)Nc1ccc2ccccc2c1 | i | i | i | -9 | 0.81 | i
Nc1c(-c2nn[nH]n2)cnn1-c1cc(Cl)cc(Cl)c1 | i | i | i | -3 | 1.1 | i
CN1CCN(S(=O)(=O)c2cccc(C(=O)N3CCN(c4ccccc4F)CC3)c2)CC1 | . | i | . | . | . | .
CCOC(=O)CC(=O)CSc1ncnc2c1nnn2-c1ccc(OC)cc1 | i | i | i | 7.0* | 0.69 | i
CCOc1ccc(CNCCc2ccc(S(N)(=O)=O)cc2)cc1 | i | i | i | -4 | 0.39 | i
CCOc1ccccc1NC(=O)CSc1nnc(-c2ccco2)n1Cc1ccco1 | i | i | i | -4 | -4 | i
COc1cccc(N2CCN(c3ncnc4c3[nH]c3ccc(F)cc34)CC2C)c1 (centres undefined) | 13* | -13* | i | -38 | -0.76 | i
CC(C)Cc1nnc(NC(=O)CN2C(=O)NC3(CC(C)CC(C)(C)C3)C2=O)s1 (centres undefined) | i | i | i | -11 | 1.1 | i
O=C(NC(=S)Nc1nc(-c2ccccc2)cs1)c1cccs1 | i | i | 17* | 17* | -0.09 | i
COc1ccc(NC(=S)N(CCN2CCOCC2)Cc2cc3cc4c(cc3[nH]c2=O)OCO4)cc1 | i | . | i | -3 | 1.4 | i
CCOc1cc(C(=O)N2CCN(c3ccccn3)CC2)cc(OCC)c1OCC | i | i | i | -4 | -0.45 | i
NC(=O)N/N=C/c1c(O)ccc2oc3c(c12)CCCC3 | i | i | i | -14 | -0.39 | i
O=C1CSC(c2ccccc2[N+](=O)[O-])N1c1ccc(O)cc1 (centres undefined) | i | i | i | -11 | -0.3 | i
N#Cc1c(NC(=O)C(=O)NCCCN2CCOCC2)sc2c1CCC2 | i | i | i | -11 | -0.97 | i
O=C(Cn1nnc2ccccc21)c1cccc([N+](=O)[O-])c1 | i | i | i | 5.3* | -2.3 | i
Nc1c(C(=O)c2ccccc2O)cnn1-c1ccc(S(=O)(=O)N2CCOCC2)cc1[N+](=O)[O-] | i | . | i | -5 | -0.63 | i
O=C(O)C1(c2ccccc2)CCN(S(=O)(=O)c2cccs2)CC1 | i | i | i | 5.2* | 1.9 | i
CC(=O)Nc1sc(N/N=C/c2ccc(C)cc2)nc1-c1ccc(C)cc1 | i | i | i | -3 | 0 | i
Nc1nc2c(c(=O)[nH]1)C(c1cccc3ccccc13)C1=C(N2)c2ccccc2C1=O (centres undefined) | . | i | . | . | . | .
O=C(N[C@H](Cc1ccc(Cl)cc1)C(=O)O)OCC1c2ccccc2-c2ccccc21 | i | i | i | -13 | 0.39 | i
